Assay outcomes deposited in PubChem by several laboratories.
Myeloid diff MLP – myeloid differentiation induction; ER-HoxA9 myeloid progenitors, lysozyme-GFP differentiation, flow cytometry; hit rate 1% among 360,000; calls only at 10 µM; AID 624256;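 active means normalized GFP-positive differentiation at or above the plate's own cutoff, the solvent-only control mean plus 3 SD; inconclusive means no clear call, values can overlap the other calls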;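 further: cells exposed to compound for four days before flow analysis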
ABCB6 inh 2 – human ABCB6 transporter inhibition | K562-ABCB6 porphyrin accumulation, flow cytometry, 1 h; active compounds read low | fluorescence ratio to DMSO, % at 10 µM | hit rate 0.19% among 360,000;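 active means fluorescence ratio to DMSO below 75%, the collection mean minus 3 SD; inconclusive means too few cells collected in the well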;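 further: signal is porphyrin accumulated inside mitochondria; 100% equals median channel fluorescence of DMSO control wells; lower ratio means ABCB6 inhibition with less porphyrin fluorescence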
Target sequence (Q9NP58 whole entry, looked up): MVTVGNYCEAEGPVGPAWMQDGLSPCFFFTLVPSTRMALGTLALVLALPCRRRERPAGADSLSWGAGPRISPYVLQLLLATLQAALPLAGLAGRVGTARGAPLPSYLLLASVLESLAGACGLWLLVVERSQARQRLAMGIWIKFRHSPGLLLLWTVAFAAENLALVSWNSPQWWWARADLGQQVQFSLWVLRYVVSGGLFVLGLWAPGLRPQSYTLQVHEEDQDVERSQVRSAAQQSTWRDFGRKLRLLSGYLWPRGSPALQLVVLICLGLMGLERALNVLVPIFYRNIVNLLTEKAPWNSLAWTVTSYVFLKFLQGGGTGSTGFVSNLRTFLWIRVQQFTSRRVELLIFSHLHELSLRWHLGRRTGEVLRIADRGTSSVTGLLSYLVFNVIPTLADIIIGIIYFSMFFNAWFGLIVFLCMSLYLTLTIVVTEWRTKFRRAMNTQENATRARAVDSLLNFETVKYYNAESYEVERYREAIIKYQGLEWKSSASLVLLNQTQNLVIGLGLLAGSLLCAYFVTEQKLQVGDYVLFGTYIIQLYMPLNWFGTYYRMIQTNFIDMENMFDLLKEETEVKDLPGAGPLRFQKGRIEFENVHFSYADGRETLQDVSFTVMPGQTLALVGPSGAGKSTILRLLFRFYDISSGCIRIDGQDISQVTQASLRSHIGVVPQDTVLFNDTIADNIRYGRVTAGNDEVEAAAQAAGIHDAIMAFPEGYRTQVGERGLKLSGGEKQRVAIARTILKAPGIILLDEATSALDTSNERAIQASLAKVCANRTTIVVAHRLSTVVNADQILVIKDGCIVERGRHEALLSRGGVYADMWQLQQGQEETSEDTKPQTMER
Xi reactivation – X-chromosome reactivation activator | XiGFP mouse fibroblasts, % GFP-positive cells imaging, 3 d; cells co-treated with 5-aza-dC sensitizer; scaled so ellipticine positive control = 100% | activation, % at 7.58 µM | hit rate 0.055% among 360,000 | AID 743238;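 active means mean normalized replicate activation at least 10% and every replicate at or above 10%; inconclusive means only one of the two criteria met; inactive means mean below 10% and not all replicates reach 10%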;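 further: 0% = median of on-plate neutral control wells and 100% = ellipticine 6 µM median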
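Schedule: 3 d treatment, 15 min room-temperature fixation; system: 68-5-11 XiGFP fibroblast line; buffer or medium: DMEM plus 5-aza-dC sensitizer; control set: ellipticine 6 µM positive control; compound: one concentration, pinned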
Numbers without * were called inactive; i = inactive; ? = inconclusive; · = not tested or not shown; + = active, no number; ! = not confirmed by another sample. The full list was thinned out, with hits kept by preference.

SMILES	Myeloid diff MLP	ABCB6 inh 2	Xi reactivation
CCn1c(O)c(C=Nc2ccccc2)sc1=S	·	·	0.0
CCc1ccc(C2=NN(S(C)(=O)=O)C(c3cccs3)C2)cc1 (stereo not given)	+	172.0	·
CC(NC(=O)Nc1ccccc1O)(C(F)(F)F)C(F)(F)F	+	103.0	·
Cn1c(N)c(C(=O)COC(=O)CNC(=O)c2ccccc2)c(=O)n(C)c1=O	i	104.0	0.1
COc1cccc(S(=O)(=O)N2[C@@H]3CNC[C@H]2C3c2ccc(-c3ccc(C(=O)N(C)C)cc3)cc2)c1 (stereo not given in full)	·	·	0.1
Cc1nnc(SC(C)C(=O)NCC2CCCO2)n1-c1ccccc1 (stereo not given)	i	101.0	·
Cc1ccc(NS(=O)(=O)c2ccc3c(c2)C(=O)c2ccccc2C3=O)c(C)c1	i	98.0	-0.1
COC(C[C@H]1O[C@@H]1[C@H](O)COCc1ccccc1)OC	+	101.0	0.1
C[C@H]1CN([C@@H](C)CO)C(=O)c2cccc(NS(=O)(=O)c3ccccc3)c2O[C@H]1CN(C)S(=O)(=O)c1ccc(Cl)cc1	·	·	-1.2
C[C@H](CO)N1C[C@H](C)[C@@H](CN(C)C(=O)c2cccc(F)c2)Oc2ncc(-c3cncnc3)cc2C1=O	·	·	-0.5
CC(=O)Nc1ccc(S(=O)(=O)N(C)C2CCN(C)CC2)cc1	i	97.0	-0.1
C[C@H](CO)N1C[C@H](C)[C@H](CN(C)C(=O)Nc2ccc(C(F)(F)F)cc2)Oc2c(NS(=O)(=O)c3ccc(Cl)cc3)cccc2C1=O	·	·	-0.4
CN(C)CC1CC/C(=C\c2ccc(O)cc2)C1=O (stereo not given)	?	97.0	0.4
COc1cc(/C=N/NC(=O)c2cc(-c3cccn3C)n[nH]2)cc(OC)c1OC	i	101.0	·
CCCNC(=O)C[C@H]1C[C@H]2c3cc(NC(=O)c4cccnc4)ccc3O[C@H]2[C@H](CO)O1	·	·	2.6
COCC(=O)N1CC2(CCN(C(=O)c3cccnc3)CC2)c2c([nH]c3cc(OC)ccc23)[C@H]1CO	·	·	0.4
CCOC(=O)/C(=C\C=C1/Sc2ccccc2N1CC)C(C)=O	i	116.0	0.5
COc1ccc(C(=O)Nc2cc(-c3ccccc3)nn2-c2ccccc2F)cc1	+	96.0	0.2
C=CCn1c(SCC(=O)Nc2sccc2C(N)=O)nc2sc(C)c(C)c2c1=O	i	76.0	·
C[C@H]1CN([C@@H](C)CO)C(=O)c2cccc(NS(=O)(=O)c3ccc(Cl)cc3)c2O[C@H]1CN(C)C(=O)Nc1ccc(C(F)(F)F)cc1	·	·	0.2
CC(C)NC(=S)N/N=C/c1c[nH]c2ccccc12	i	97.0	·
Cc1cc(C)cc(NC(=O)N2CCC(NC(=O)c3ccco3)CC2)c1	?	96.0	0.2
Cc1cc(N)ccc1-n1nc2ccccc2n1	+	149.0	0.0
c1cncc(-c2nc(-c3cccs3)cs2)c1	+	118.0	·
C[C@H]1CN([C@@H](C)CO)C(=O)c2cccc(NC(=O)C3CCCCC3)c2O[C@@H]1CN(C)Cc1ccccc1	·	·	0.4
SMILES	Myeloid diff MLP	ABCB6 inh 2	Xi reactivation
O=C(C[C@H]1CC[C@@H](NC(=O)Nc2ccc3c(c2)OCO3)[C@H](CO)O1)NCCCN1CCOCC1	·	·	0.1
COc1cccc(NC(=O)N[C@H]2C=C[C@H](CC(=O)Nc3ccc(-c4ccccc4)cc3)O[C@@H]2CO)c1	·	·	0.7
Cn1c(SCC(=O)c2ccccc2)nc2cccnc21	i	97.0	·
O=C(Cc1ccc([N+](=O)[O-])cc1)N/N=C/c1ccc([N+](=O)[O-])o1	+	104.0	0.0
CN1C(=O)c2cc(NS(=O)(=O)c3ccc(F)cc3)ccc2OC[C@H]2O[C@H](CC(=O)NCC(F)(F)F)CC[C@@H]21	·	·	0.2
O=C(NC1CCCCC1)c1cccc2c1C(=O)c1ccc(N3CCCC3)cc1S2(=O)=O	i	98.0	0.0
CCCCSCc1ccc(C(=O)O)o1	+	97.0	·
CC(=O)Nc1sc(/C(C#N)=C/c2ccc(Cl)c(Cl)c2)nc1-c1ccc(C)cc1	+	i	?
CN(C)CCN(Cc1ccc(Cl)cc1)c1ccccn1	i	94.0	14.6*
O=C(NCC[C@H]1CC[C@@H](NS(=O)(=O)Cc2ccccc2)[C@@H](CO)O1)C1CCC1	·	·	-0.5
COCC(=O)N[C@@H]1CC[C@@H](CC(=O)NCc2ccccc2OC)O[C@H]1CO	·	·	0.2
COc1ccc(CCNC(=O)c2ccc(Cl)cc2)cc1	i	101.0	·
Cc1c(Nc2ccc3nonc3c2[N+](=O)[O-])c(=O)n(-c2ccccc2)n1C	i	92.0	0.4
N#Cc1ccc(N[C@@H]2CCN3C(=O)c4ccccc4[C@@H]3C[C@H]2O)cc1	+	105.0	0.0
COc1ccc(NC(=O)N(C)C[C@H]2OCCCC[C@H](C)Oc3ccc(NC(=O)c4ccccc4)cc3C(=O)N([C@@H](C)CO)C[C@@H]2C)cc1	·	·	0.4
Cc1ccc(C(=O)CSc2nc3cccnc3n2C)cc1	+	96.0	·
COc1ccccc1S(=O)(=O)Nc1ccc2c(c1)C(=O)N(C)C[C@@H](OC)[C@@H](C)CN[C@H](C)CO2	·	·	0.0
O=C(Nc1ccc(F)cc1)N[C@H]1C=C[C@@H](CC(=O)N2CCCCC2)O[C@@H]1CO	·	·	-0.5
CCOC(=O)C1=C(C)NC(=S)NC1/C=C/c1ccccc1 (stereo not given)	i	96.0	36.3*
O=C(CCC(=O)c1cccs1)c1cccs1	+	103.0	·
Cc1ccc(S(=O)(=O)Nc2ccc3c(c2)C(=O)N([C@@H](C)CO)C[C@H](C)[C@@H](CN(C)CC2CCCCC2)OCCCC[C@H](C)O3)cc1	·	·	0.4
COC(=O)Cc1c(O)ccn(CCc2ccc(OC)c(OC)c2)c1=O	i	102.0	0.1
CCN1/C(=C/c2ccc3cc(C)ccc3[n+]2CC)Sc2cc(C)c(C)cc21	·	i	162.1*
CO[C@H]1CN(C)C(=O)c2ccc(NC(=O)NC(C)C)cc2OC[C@H](C)N(C(=O)C2CCC2)C[C@H]1C	·	·	0.4
O=C(CNC(=O)c1ccco1)N=Nc1c(O)[nH]c2ccc(Br)cc12	+	87.0	0.0
SMILES	Myeloid diff MLP	ABCB6 inh 2	Xi reactivation
COc1ccccc1N1C(=O)S/C(=C\c2cc(C)n(C)c2C)C1=O	i	98.0	0.0
C[C@H]1CN([C@@H](C)CO)C(=O)c2cc(-c3cccc(C#N)c3)cnc2O[C@@H]1CN(C)Cc1ccc(F)cc1	·	·	-0.6
CO[C@@H]1CN(C)C(=O)c2ccc(NC(=O)NC3CCCCC3)cc2OC[C@@H](C)N(C(C)=O)C[C@H]1C	·	·	0.4
CC(=O)Nc1sc(N/N=C/c2ccc(C)cc2)nc1-c1ccc(C)cc1	i	90.0	-0.1
COc1ccc(OC)c(C2=NOC(C(=O)Nc3cccc(C(C)=O)c3)C2)c1 (stereo not given)	+	98.0	·
CO[C@@H]1CN(C)C(=O)c2cc(NC(=O)c3ccccc3)ccc2OC[C@@H](C)NC[C@H]1C	·	·	0.3
COc1ccc(C(N)c2csc(Nc3nncc4ccccc34)n2)cc1 (stereo not given)	+	88.0	0.1
CN1CCN(C(=O)CSc2nc(-c3cccs3)cc(-c3cccs3)c2C#N)CC1	+	98.0	·
C[C@@H]1CCCCO[C@H](CN(C)C(=O)Cc2ccccc2)[C@@H](C)CN([C@@H](C)CO)C(=O)c2cc(NS(=O)(=O)c3ccccc3)ccc2O1	·	·	0.1
Cc1noc(C)c1NC(=O)Nc1ccc2c(c1)CC(=O)N([C@H](C)CO)C[C@H](C)[C@H](CN(C)C(=O)Nc1ccccc1)O2	·	·	1.8
